Reference: ChEMBL document CHEMBL5120830, “New aldo-keto reductase 1C3 (AKR1C3) inhibitors based on the hydroxytriazole scaffold” (Eur J Med Chem, 2022)
Converted amounts (≈) assume the structure as drawn. The source made the active and inactive calls. No cut-off for these calls is given here.

What was measured:
[1] = target: T1, Aldo-keto reductase family 1 member C2 (Homo sapiens) (UniProt P52895); experiment: Inhibition of recombinant human AKR1C2 transfected in Escherichia coli BL21 (DE) assessed as reduction in NADPH production at 100 uM using S-tetralol as substrate by fluorescence based analysis relative to control
T1 sequence (whole entry): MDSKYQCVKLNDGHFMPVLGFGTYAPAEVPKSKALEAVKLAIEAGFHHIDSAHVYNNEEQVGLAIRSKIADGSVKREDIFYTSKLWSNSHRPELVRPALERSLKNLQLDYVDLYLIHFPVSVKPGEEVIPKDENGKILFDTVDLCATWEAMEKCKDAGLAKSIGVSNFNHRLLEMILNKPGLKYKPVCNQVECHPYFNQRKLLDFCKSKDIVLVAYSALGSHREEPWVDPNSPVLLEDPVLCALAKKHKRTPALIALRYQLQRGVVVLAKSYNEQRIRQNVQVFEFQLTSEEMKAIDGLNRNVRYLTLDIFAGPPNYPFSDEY
Outline: (§1)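 GST-tagged human AKR1C2 or AKR1C3 made in bacteria (IPTG 0.5 mM, 2 h), purified on glutathione sepharose and thrombin-cleaved. Assay in 100 mM phosphate pH 7 with 200 μM NADP+ and 10% EtOH at 37 °C. S-tetralol was 15 μM for AKR1C2 and 160 μM for AKR1C3. NADPH fluorescence read at 340/460 nm. Inhibition from initial velocities versus solvent controls; ≥3 experiments in triplicate.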

[2] = Lipophilicity, logD of the compound in n-octanol and phosphate buffer at pH 7.4 incubated for 4 hrs by UV-Vis spectrophotometer based shake flask method; type: physicochemical
Outline: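 Shake-flask logD between n-octanol and 50 mM PBS pH 7.4 (ionic strength 0.15 M, KCl). The phases were pre-saturated for 4 h, then shaken ~20 min with compound and centrifuged. Aqueous concentration was read by UV at λmax against calibration curves. Each value averages at least six measurements.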

[3] = Solubility of the compound in PBS at pH 7.4 incubated for 24 hrs by UHPLC analysis; type: physicochemical
Outline: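 About 1 mg of solid was shaken in 1 mL of 50 mM PBS pH 7.4 at 25 °C for 24 h, then filtered (0.45 μm). The filtrate was run on C18 UHPLC with a water/methanol gradient in 0.1% TFA, read at 254 and 230 nm. Concentration came from external calibration over 1-200 μM; detection limit 1 μM.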

[4] = tested on: CWR22R; experiment: Antiproliferative activity against human 22Rv1 cells expressing AKR1C3 assessed as inhibition of cell growth incubated for 72 hrs by SRB assay; type: functional, cell-based; settings: 22Rv1, 72 h
Outline: (§2)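 22RV1 cells in RPMI with 10% FCS, 37 °C, 5% CO2. Seeded at 10,000/well in medium with 10% charcoal-stripped serum and left 24 h. Inhibitor dilutions in DMSO added in triplicate for 72 h; DMSO controls at most 1% v/v. Growth read by sulforhodamine B colorimetric assay. IC50 from the mean of three separate experiments.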

[5] = target: T2, Aldo-keto reductase family 1 member C3 (Homo sapiens, UniProt P42330); experiment: Inhibition of recombinant human AKR1C3 transfected in Escherichia coli BL21 (DE) assessed as reduction in NADPH production using S-tetralol as substrate by fluorescence based analysis; outline: as §1
T2 sequence (P42330 whole entry): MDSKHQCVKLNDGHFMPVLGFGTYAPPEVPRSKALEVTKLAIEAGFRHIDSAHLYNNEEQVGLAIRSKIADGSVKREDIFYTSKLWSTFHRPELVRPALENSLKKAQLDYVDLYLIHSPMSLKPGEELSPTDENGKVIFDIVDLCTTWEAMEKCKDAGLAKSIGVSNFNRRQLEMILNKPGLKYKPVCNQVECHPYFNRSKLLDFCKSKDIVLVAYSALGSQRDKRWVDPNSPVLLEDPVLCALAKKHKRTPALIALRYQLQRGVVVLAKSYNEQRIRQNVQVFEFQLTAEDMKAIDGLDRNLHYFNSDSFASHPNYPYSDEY

[6] = Ionization constant, pKa of the compound by potentiometric titration method; type: physicochemical
Outline: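 pKa was measured by potentiometric titration on a Sirius T3 in MDM cosolvent (20% acetonitrile, 20% dioxane, 20% methanol), with added percentages varied.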

[7] = tested on: CWR22R; experiment: Antiproliferative activity against human 22Rv1 cells expressing AKR1C3 assessed as reduction in cell viability at 40 to 60 uM incubated for 72 hrs in presence of abiraterone by SRB assay relative to either drug alone; type: functional; settings: dose 40-60 µM
Outline: (§3)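 Co-treatment in 22RV1 cells seeded in charcoal-stripped serum medium. Test compound at 40 or 60 μM was given for 72 h with 10 μM abiraterone or 30 μM enzalutamide, or with no drug. Growth was read by SRB assay and expressed as % T/C (mean OD treated / mean OD control × 100).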

[8] = tested on: CWR22R; experiment: Inhibition of prostate specific antigen expression in human 22Rv1 cells expressing AKR1C3 at 5 to 50 uM incubated for 72 hrs by Western blot analysis; type: functional, cell-based; settings: dose 5-50 µM
Outline: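 22RV1 cells seeded at 300,000/well in charcoal-stripped serum medium for 24 h, then treated 72 h at 5 or 50 μM in DMSO (≤0.5% v/v). RIPA lysates of 30 μg protein blotted with anti-PSA (1:500, overnight 4 °C) and HRP secondary. β-actin was the loading control. Densitometric PSA/β-actin as fold change; duplicate.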

[9] = tested on: CWR22R; experiment: Antiproliferative activity against human 22Rv1 cells expressing AKR1C3 assessed as reduction in cell viability at 40 to 60 uM incubated for 72 hrs in presence of , enzalutamide by SRB assay relative to either drug alone; type: functional; settings: dose 40-60 µM; outline: as §3
[10] = target: T3, Aldo-keto reductase family 1 member C2 (Homo sapiens, UniProt P52895); experiment: Inhibition of recombinant human AKR1C2 transfected in Escherichia coli BL21 assessed as reduction in NADP+-dependent S-tetralol oxidation incubated for 20 mins by absorbance based analysis
T3 sequence (P52895 whole entry): T1 sequence (whole entry)

[11] = target: T1, Aldo-keto reductase family 1 member C2 (Homo sapiens); experiment: Inhibition of recombinant human AKR1C2 transfected in Escherichia coli BL21 (DE) assessed as reduction in NADPH production at 20 uM using S-tetralol as substrate by fluorescence based analysis relative to control; outline: as §1
[12] = tested on: CWR22R; experiment: Antiproliferative activity against human 22Rv1 cells expressing AKR1C3 assessed as reduction in cell viability at 100 uM incubated for 72 hrs by SRB assay relative to control; type: functional; outline: as §2
[13] = target: T1, Aldo-keto reductase family 1 member C2 (Homo sapiens); experiment: Inhibition of recombinant human AKR1C2 transfected in Escherichia coli BL21 (DE) assessed as reduction in NADPH production at 50 uM using S-tetralol as substrate by fluorescence based analysis relative to control; outline: as §1
[14] = Inhibition of androstenedione induced testosterone production in human 22Rv1 cells expressing AKR1C3 assessed as reduction in testosterone level to 0.5 uM pretreated for 1 hr followed by androstenedione addition and measured after 24 hrs by ELISA relative to control; type: functional, CWR22R; settings: time 25 hrs
Outline: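 22RV1 cells seeded at 30,000/well in medium with 10% charcoal-stripped serum and left 24 h. Inhibitor added 1 h before 30 nM androstenedione, then 24 h more. Supernatant (1:2) assayed for testosterone by ELISA read at 405 nm against a standard curve. Mean of three experiments, each in triplicate.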

**Q.** With `COc1ccc(Cn2nnc(O)c2C(=O)Nc2cc(C(F)(F)F)cc(C(F)(F)F)c2)cc1` as the molecule, how does the inhibition [1] read?
**A.** 33.6%

**Q.** What about the logD at 4 h [2] of the same molecule?
**A.** 2.47

**Q.** What about the solubility at 24 h [3] of the same molecule?
**A.** 6.91 µM (≈ 3.18 µg/mL)

**Q.** And the IC50 [4]?
**A.** 33.8 µM

**Q.** And the IC50 [5]?
**A.** 0.4 µM

**Q.** Which inhibition [1] does the source give for `COc1ccc(Cc2onc(O)c2C(=O)Nc2cccc(-c3ccccc3)c2)cc1` here?
**A.** 7.32%

**Q.** What about the logD at 4 h [2] of the same molecule?
**A.** 2.16

**Q.** What about the solubility at 24 h [3] of the same molecule?
**A.** 10.8 µM (≈ 4.3 µg/mL)

**Q.** And the IC50 [4]?
**A.** 54.8 µM

**Q.** And the pKa [6]?
**A.** 4.5

**Q.** And the IC50 [5]?
**A.** 0.19 µM

**Q.** With `COc1ccc(Cn2nnc(O)c2C(=O)Nc2cccc(Oc3ccccc3)c2)cc1` as the molecule, how does the inhibition [1] read?
**A.** 72.8%

**Q.** What about the Activity [7] of the same molecule?
**A.** >20%

**Q.** What about the inhibition [8] of the same molecule?
**A.** Active

**Q.** And the solubility at 24 h [3]?
**A.** < 1 µM

**Q.** What about the IC50 [4] of the same molecule?
**A.** 65 µM

**Q.** And the IC50 [5]?
**A.** 0.11 µM

**Q.** And the Activity [9]?
**A.** 50%

**Q.** What does the source list for `COc1ccc(Cn2nnc(O)c2C(=O)Nc2cccc(-c3cccc(O)c3)c2)cc1`?
**A.** inhibition [1]: 38.5%; logD at 4 h [2]: 2.25; solubility at 24 h [3]: 40.3 µM (≈ 16.8 µg/mL); IC50 [4]: 75.7 µM; pKa [6]: 4.9; IC50 [5]: 0.21 µM

**Q.** With `COc1ccc2[nH]c(C(=O)N3CCC(CC(C)(C)O)CC3)cc2c1` [ASP-9521] as the molecule, how does the IC50 [10] read?
**A.** > 20 µM

**Q.** With `COc1ccc(Cn2nnc(O)c2C(=O)Nc2ccc(-c3ccccc3)cc2)cc1` as the molecule, how does the logD at 4 h [2] read?
**A.** 2.19

**Q.** And the inhibition [11]?
**A.** 30%

**Q.** What about the solubility at 24 h [3] of the same molecule?
**A.** < 1 µM

**Q.** What about the IC50 [4] of the same molecule?
**A.** 57.9 µM

**Q.** And the IC50 [5]?
**A.** 0.47 µM

**Q.** For `COc1ccc(Cn2nnc(O)c2C(=O)Nc2ccc3c(c2)ncn3-c2ccccc2)cc1`, which logD at 4 h [2] is on record?
**A.** 2.19

**Q.** What about the Activity [12] of the same molecule?
**A.** 36.88%

**Q.** What about the solubility at 24 h [3] of the same molecule?
**A.** 1.25 µM (≈ 0.551 µg/mL)

**Q.** What about the IC50 [4] of the same molecule?
**A.** > 100 µM

**Q.** And the IC50 [5]?
**A.** 1.63 µM

**Q.** Which inhibition [1] does the source give for `COc1ccc(Cn2nnc(O)c2C(=O)Nc2cccc(C(F)(F)F)c2)cc1` here?
**A.** 59.9%

**Q.** What about the logD at 4 h [2] of the same molecule?
**A.** 1.1

**Q.** What about the solubility at 24 h [3] of the same molecule?
**A.** 21.2 µM (≈ 8.32 µg/mL)

**Q.** For `COc1ccc(Cn2nnc(O)c2C(=O)Nc2ccc(Oc3ccccc3)cc2)cc1`, which inhibition [1] is on record?
**A.** 57.8%

**Q.** And the solubility at 24 h [3]?
**A.** < 1 µM

**Q.** And the IC50 [4]?
**A.** 58.2 µM

**Q.** And the IC50 [5]?
**A.** 0.27 µM

**Q.** With `COc1ccc(Cn2nnc(O)c2C(=O)Nc2cccc(-c3ccc(OC)cc3)c2)cc1` as the molecule, how does the logD at 4 h [2] read?
**A.** 2.59

**Q.** What about the inhibition [13] of the same molecule?
**A.** 31.6%

**Q.** What about the solubility at 24 h [3] of the same molecule?
**A.** < 1 µM

**Q.** What about the IC50 [4] of the same molecule?
**A.** 50.1 µM

**Q.** And the IC50 [5]?
**A.** 0.22 µM

**Q.** Which inhibition [1] does the source give for `COc1ccc(Cn2nnc(O)c2C(=O)Nc2cccc(-c3cccc(OC)c3)c2)cc1` here?
**A.** 45.3%

**Q.** What about the logD at 4 h [2] of the same molecule?
**A.** 2.5

**Q.** And the solubility at 24 h [3]?
**A.** < 1 µM

**Q.** And the IC50 [4]?
**A.** 59 µM

**Q.** And the IC50 [5]?
**A.** 0.26 µM

**Q.** Which results are given for `COc1ccc(Cn2nnc(O)c2C(=O)Nc2cccc(-c3ccc(O)cc3)c2)cc1`?
**A.** inhibition [1]: 37.9%; logD at 4 h [2]: 2.19; solubility at 24 h [3]: 2.05 µM (≈ 0.854 µg/mL); IC50 [4]: 67.5 µM; IC50 [5]: 0.31 µM

**Q.** What does the source list for `COc1ccc(Cn2nnc(O)c2C(=O)Nc2cccc(-c3ccccc3)c2)cc1`?
**A.** inhibition [1]: 30.5%; logD at 4 h [2]: 2.3; Activity [7]: >20%; inhibition [8]: Active; inhibition at 0.5 µM [14]: 20%; solubility at 24 h [3]: < 1 µM; IC50 [4]: 52.1 µM; IC50 [5]: 0.069 µM; Activity [9]: 30%
